Measured values taken from PubChem BioAssay.
Results filed as inconclusive are left out.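 Rule for the calls, unless noted: active = viability increase at or above a cutoff of the median across tested compounds plus 3 SD (cut at about 8.5% in these data, passing the limit was not always enough); inconclusive = some gains above the cutoff, reason not given; inactive = the rest.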

How the values were obtained:
[1] = S. cerevisiae growth inhibition in permissive medium (OD615), pilot counter-assay for S. cerevisiae lifespan shortening project, permissive growth control (AID 705;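 active = growth inhibition above 25% in both replicates, a cutoff set 3 SD above the mean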); details: OD615, 24 h, at 10 µM, active compounds read high
Procedure, shortened: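 System: S. cerevisiae with engineered DeaD lifespan system. Medium: SC raffinose/galactose permissive medium. Doses: single compound dose of 10 µM, 0.25% DMSO final. Schedule: 24 h exposure, 30 °C. Measured by: OD615 turbidity read. Read-out: growth inhibition.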

[2] = S. cerevisiae growth inhibition in restrictive medium, OD615, pilot screen, restrictive growth control, yeast lifespan reduction project (AID 706;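 active = growth inhibition above a set limit, 3 SD over mean compound inhibition, in both replicates, cut at about 43% in these data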;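 note: modified DeaD lifespan yeast strain shifted to restrictive glucose medium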); details: OD615, 48 h, at 10 µM, active compounds read high
Procedure, shortened: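 Assay system – genetically modified Saccharomyces cerevisiae, DeaD replicative lifespan assay strain · Medium – CSMM-D glucose medium · Doses – 10 µM compound, 0.25% DMSO · Times – 4 h pre-incubation, 48 h exposure at 30 °C · Signal – optical density at 615 nm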

[3] = doxorubicin toxicity protection in MRP-1 cells – H69AR cells, CellTiter-Glo, duplicate, MRP-1 activator project, pilot screen (AID 807); details: H69AR viability with doxorubicin, CellTiter-Glo luminescence; at 10 µM; active compounds read high;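 note: compound pretreatment 18-22 h then 72 h combined with doxorubicin; 0% = doxorubicin alone and 100% = vehicle without doxorubicin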
[4] = viability of HCT116 without oncogenic beta-catenin – human colon tumor cells, pilot screen (AID 823;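 active = cell viability at or below a set limit in both duplicate runs, the limit being the all-compound median minus 4 SD, cut at about 23% in these data, passing the limit was not always enough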;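 note: 0% = wells killed by 20 µM Hyamine and 100% = untreated DMSO cell wells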); details: HCT116 beta-catenin knockout viability, CellTiter-Glo, 60 h; at 10 µM; active compounds read low
[5] = viability of PTEN-null HCT116 cells – cell-based, HCT116 clonal line, CellTiter-Glo, pilot screen (AID 824;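 active = viability at or below 27.92% in each of two runs, the all-compound median minus 4 SD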;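 note: 0% = 20 µM Hyamine control and 100% = vehicle cell control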); details: HCT116 PTEN-deleted viability, 60 h, at 10 µM, active compounds read low
[6] = RAM pathway blockade in budding yeast – dse1pr::URA3 reporter, 5-FOA selection, pilot screen (AID 869;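 active = inhibition over a set limit, the all-compound mean plus 3 SD, in both replicate runs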;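 note: 0% = DMSO wells with no growth and 100% = 10 µM 1-NA-PP1 with full growth; RAM network block rescues cells from 5-FOA so hits raise OD615 growth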); details: S. cerevisiae dse1pr::URA3 5-FOA growth, OD615, 2 d; at 10 µM; active compounds read high; strain carries analog-sensitive mutant Cbk1 kinase
[7] = RAM signaling pathway blockade in yeast – S. cerevisiae, Pdr1DBD-CYC8 efflux-inhibited sensitized strain, primary screen (AID 1298;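 active = RAM network inhibition above 8.4% in each of two replicates, 3 SD over the compound average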;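 note: 0% = DMSO untreated cells without growth and 100% = 10 µM 1-NA-PP1 full growth; higher means more yeast growth rescued from 5-FOA killing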); details: S. cerevisiae cbk1-as DSE1-URA3 strain, 5-FOA growth OD615, 2 d; at 50 µM; active compounds read high

CC(=O)c1ccc(OCCCC(=O)NCC(c2ccco2)N(C)C)cc1 (stereo unspecified)
inactive: growth inhibition [1] 4.54% | growth inhibition [2] -0.015% | viability increase [3] -4.73% | viability [4] 68.9% | viability [5] 85.3% | inhibition [6] 0.755% | RAM network inhibition [7] 1.98%

CCC(CO)Nc1ncnc2c1cnn2-c1ccc(OC)cc1 (stereo unspecified)
inactive: growth inhibition [1] -7.48% | growth inhibition [2] -7.47% | viability increase [3] 0.37% | viability [4] 104% | viability [5] 101% | inhibition [6] 2.01% | RAM network inhibition [7] -1.98%

C=C(C)CSc1nnc(-c2cccc(Cl)c2)n1N
inactive: growth inhibition [1] 3.94% | growth inhibition [2] 14.4% | viability increase [3] 0.23% | viability [4] 95.9% | viability [5] 91.5% | inhibition [6] 1.77% | RAM network inhibition [7] -0.48%

Cn1c(=O)c2c(nc(-n3ccnc3)n2Cc2ccc(Cl)cc2Cl)n(C)c1=O
inactive: growth inhibition [1] -10.2% | growth inhibition [2] -2.64% | viability increase [3] -4.31% | viability [4] 89.2% | viability [5] 80.4% | inhibition [6] 1.17% | RAM network inhibition [7] 5.62%

c1ccc(-c2noc(CN3CCN(c4ccccc4)CC3)n2)cc1
inactive: growth inhibition [1] -8.41% | growth inhibition [2] 2.94% | viability increase [3] -2.27% | viability [4] 94.5% | viability [5] 97.3% | inhibition [6] 0.125% | RAM network inhibition [7] 3.29%

Cc1ccc2oc(=O)c3cc(C(=O)N4CCN(c5ncccn5)CC4)sc3c2c1
inactive: growth inhibition [1] -7.63% | growth inhibition [2] -1.9% | viability increase [3] -3.11% | viability [4] 107% | viability [5] 98.1% | inhibition [6] 1.62% | RAM network inhibition [7] 2.64%

CCCCC(CC)CNC(=O)CCS(=O)(=O)c1cccc2nsnc12 (stereo unspecified)
inactive: growth inhibition [1] -14.8% | growth inhibition [2] -21.5% | viability increase [3] -2.97% | viability [4] 85.7% | viability [5] 91.7% | inhibition [6] 3.19% | RAM network inhibition [7] 4.78%

CCc1ccccc1NC1c2ccccc2C(=O)N1c1cc(C)ccn1 (stereo unspecified)
inactive: growth inhibition [1] -12.1% | growth inhibition [2] -4.82% | viability increase [3] -1.63% | viability [4] 99.1% | viability [5] 101% | inhibition [6] 1.82% | RAM network inhibition [7] 11.4%

O=C(CSc1nnc2scc(-c3ccccc3)n12)c1ccc2c(c1)OCCO2
inactive: growth inhibition [1] 1.86% | growth inhibition [2] 0.4% | viability increase [3] -2.27% | viability [4] 99.5% | viability [5] 93.1% | inhibition [6] 3.66% | RAM network inhibition [7] 7.73%

COCCNc1cc(C)nc2c(-c3ccccc3OC)c(C)nn12
inactive: growth inhibition [1] -1.17% | growth inhibition [2] 4.02% | viability increase [3] -2.38% | viability [4] 97.2% | viability [5] 94.2% | inhibition [6] 1.74% | RAM network inhibition [7] 0.56%

O=C1CCCc2sccc2N1
inactive: growth inhibition [1] -6.83% | growth inhibition [2] -3.71% | viability increase [3] -1.57% | viability [4] 106% | viability [5] 96.9% | inhibition [6] 0.26% | RAM network inhibition [7] 2.15%

N#Cc1ccccc1Cn1c(=O)n(-c2ccc(CC(=O)NCc3ccco3)cc2)c(=O)c2sccc21
inactive: growth inhibition [1] -3.44% | growth inhibition [2] 3.28% | viability increase [3] -1.7% | viability [4] 97.8% | viability [5] 99.6% | inhibition [6] 2.13% | RAM network inhibition [7] 4.46%

COc1ccc(C(=O)NCCn2ccc3ccccc32)cc1OC
inactive: growth inhibition [1] -9.53% | growth inhibition [2] -16.1% | viability increase [3] -3.48% | viability [4] 99.7% | viability [5] 81.9% | inhibition [6] 1.91% | RAM network inhibition [7] 2.68%

COc1cccc(-n2c(Cc3cc(=O)[nH]c(=O)[nH]3)nnc2SCC(=O)N2CCCCCC2)c1
inactive: growth inhibition [1] -10.1% | growth inhibition [2] -12.1% | viability increase [3] -0.94% | viability [4] 99.3% | viability [5] 98.5% | inhibition [6] -0.735% | RAM network inhibition [7] 7.07%

Cc1cc(C(F)(F)F)n2ncc(C(=O)O)c2n1
inactive: growth inhibition [1] 2.26% | growth inhibition [2] 0.105% | viability increase [3] -0.34% | viability [4] 98.3% | viability [5] 91% | inhibition [6] -0.025% | RAM network inhibition [7] 0.78%

COc1ccc(NC(=O)NCCCN2CCCC2=O)cc1
inactive: growth inhibition [1] -2.73% | growth inhibition [2] 8.62% | viability increase [3] 0.12% | viability [4] 105% | viability [5] 103% | inhibition [6] 0.945% | RAM network inhibition [7] -0.16%

CCc1ccc(NC(=O)C2CC=CCC2C(=O)O)cc1 (stereo unspecified)
inactive: growth inhibition [1] 6.68% | growth inhibition [2] 5.45% | viability increase [3] 0.72% | viability [4] 98.1% | viability [5] 98.9% | inhibition [6] -0.5% | RAM network inhibition [7] 4.12%

COCCNC(=O)COc1ccccc1Cl
inactive: growth inhibition [1] -8.43% | growth inhibition [2] 0.04% | viability increase [3] -1.02% | viability [4] 95.4% | viability [5] 93.8% | inhibition [6] 0.815% | RAM network inhibition [7] 1.81%
